Laboratory results: ChEMBL document CHEMBL4828712, “Design of gp120 HIV-1 entry inhibitors by scaffold hopping via isosteric replacements” (Eur J Med Chem, 2021)
The source made the active and inactive calls. No cut-off for these calls is given here.

Legend:
[1] = (§1) Cytotoxicity against human TZM-bl cells assessed as reduction in cell viability incubated for 3 days by XTT assay; format: cell-based; conditions: TZM-bl cells, time 3 day
[2] = Inhibition of gp120 in HIV-1 NL4-3 HXB-2-Luc pseudotyped virus infected in human TZM-bl cells assessed as reduction in viral infection pretreated for 30 mins before viral infection and measured after 3 days by luciferase based single cycle infection assay; format: cell-based, HIV-1 M:B_HXB2R; conditions: Human immunodeficiency virus 1, NL4-3, TZM-bl
How it was run: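 Single-cycle infection of TZM-bl cells with the HIV-1 NL4-3-HXB2-Luc pseudotyped virus bearing Env of lab-adapted HIV-1 HXB-2 (CXCR4-tropic), with luciferase read-out.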

[3] = Inhibition of glycoprotein in VSV-G pseudotyped MLV virus infected in human U87/CD4/CCR5 cells assessed as inhibition of viral infection pretreated for 30 mins before viral infection and measured after 3 days by luciferase based single cycle infection assay; format: cell-based; conditions: Murine leukemia virus
How it was run: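 Specificity counter-screen in which U87-CD4-CCR5 cells are infected with the luciferase-reporter control pseudovirus MLV-GP/VSV-G/Luc; IC50 is derived from inhibition of infection.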

TZM = assay: as §1; format: cell-based; conditions: tzm, 72 h, time 3 day
[4] = Cytotoxicity against human U87/CD4/CCR5 cells assessed as reduction in cell viability incubated for 3 days by XTT assay; format: cell-based; conditions: time 3 day; for CC50 at 72 h: U87/CD4/CCR5 cells
How it was run: (§2)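 Viability read by the colorimetric XTT method in the stated cell line, run alongside the antiviral assays on the same cells; CC50 calculated from the viability data; values reported as mean ± standard deviation.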

[5] = target: Human immunodeficiency virus type 1 reverse transcriptase (Human immunodeficiency virus 1, UniProt Q72547); assay: Inhibition of recombinant HIV1 reverse transcriptase by colorimetric assay
[6] = target: Envelope glycoprotein gp160 (Human immunodeficiency virus 1) (UniProt Q6QLK5); assay: Inhibition of gp120 in HIV-1 ADA infected in CD4-negative dog Cf2Th-CCR5 cells assessed as antagonism of viral entry by measuring inhibition of viral infection at 20 to 60 uM pretreated for 30 mins before viral infection and incubated for 48 hrs by luciferase assay; format: cell-based; conditions: dose 20-60 µM, time 48.5 hrs
How it was run: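 CD4-negative Cf2Th-CCR5 cells infected with a luciferase-expressing recombinant CD4-dependent HIV-1 ADA pseudovirus under escalating compound concentrations. Read-out is relative infectivity: infection with compound divided by infection without compound. Three independent experiments, each run in triplicate.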

[7] = Cytotoxicity against CD4-negative dog Cf2Th-CCR5 cells assessed as reduction in cell viability incubated for 3 days by XTT assay; format: cell-based, Canis lupus familiaris; conditions: time 3 day; for CC50: cf2th-ccr5, 72 h; how it was run: as §2

Sequence of Envelope glycoprotein gp160 (Human immunodeficiency virus 1) (Q6QLK5 1-814): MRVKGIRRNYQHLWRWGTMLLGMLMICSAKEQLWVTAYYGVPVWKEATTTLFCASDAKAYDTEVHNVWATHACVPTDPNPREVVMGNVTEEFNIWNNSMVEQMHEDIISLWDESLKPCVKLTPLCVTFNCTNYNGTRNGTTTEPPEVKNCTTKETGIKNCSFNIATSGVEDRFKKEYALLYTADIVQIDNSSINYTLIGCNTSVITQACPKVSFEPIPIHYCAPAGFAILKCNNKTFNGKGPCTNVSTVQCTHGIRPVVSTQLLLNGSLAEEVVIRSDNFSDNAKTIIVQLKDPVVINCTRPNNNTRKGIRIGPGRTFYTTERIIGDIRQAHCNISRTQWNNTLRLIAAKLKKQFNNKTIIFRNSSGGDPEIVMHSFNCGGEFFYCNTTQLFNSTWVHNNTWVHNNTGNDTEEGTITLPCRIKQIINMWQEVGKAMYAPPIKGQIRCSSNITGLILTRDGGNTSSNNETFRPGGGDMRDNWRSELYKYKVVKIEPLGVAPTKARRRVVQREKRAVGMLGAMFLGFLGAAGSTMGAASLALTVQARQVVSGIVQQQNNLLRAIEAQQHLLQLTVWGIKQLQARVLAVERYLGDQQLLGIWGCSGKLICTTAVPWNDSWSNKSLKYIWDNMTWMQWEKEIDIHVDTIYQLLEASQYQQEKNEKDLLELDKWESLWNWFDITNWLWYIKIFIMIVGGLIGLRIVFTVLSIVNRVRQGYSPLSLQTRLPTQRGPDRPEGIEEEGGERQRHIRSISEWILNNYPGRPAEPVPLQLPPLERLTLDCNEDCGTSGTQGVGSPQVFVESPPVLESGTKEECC

Compound `NC[C@H](NC(=O)Cc1ccc(OCC2CCCCC2)cc1)c1ncc(CO)s1` has a CC50 at 72 h [1] of 47.5 µM and an IC50 [2] greater than 25 µM.
Compound `NC[C@H](NC(=O)c1ccc(NCC2CCCCC2)cc1)c1ncc(CO)s1` has a CC50 at 72 h [1] of 56.5 µM and an IC50 [2] greater than 15 µM.
For `O=C(NC1(c2nc(CO)cs2)CCNCC1)c1ccc(-c2ccc(C(F)(F)F)cc2)[nH]1`, the IC50 [3] was 6.2 µM, the CC50 (TZM) was 33.7 µM and the CC50 ([4]; u87/cd4/ccr5, 72 h) was 57.7 µM. It also gave an IC50 [5] of 1.7 µM and an IC50 [2] of 5 µM.
In the case of `NC[C@H](NC(=O)c1ccc(OCC2CCCCC2)cc1)c1ncc(CO)s1`, the CC50 at 72 h [1] is reported as 26.5 µM and the IC50 [2] is reported as greater than 15 µM.
For `Cc1nc([C@H](CN)NC(=O)C(=O)Nc2ccc(Cl)cc2)sc1CO`, the CC50 at 72 h [1] was greater than 54 µM and the IC50 [2] was greater than 27 µM.
`NC[C@@H](NC(=O)c1ccc(OCC2CCCCC2)cc1)c1ncc(CO)s1` gave a CC50 at 72 h [1] of 28.2 µM and an IC50 [2] greater than 15 µM.
With `NC[C@H](NC(=O)CNCc1ccc(Cl)cc1)c1ncc(CO)s1` the CC50 at 72 h [1] was greater than 70 µM and the IC50 [2] was greater than 23.4 µM.
In the case of `NC[C@H](NC(=O)c1ccc(C2CCCCC2)[nH]1)c1ncc(CO)s1`, the CC50 at 72 h [1] is reported as greater than 57 µM and the IC50 [2] is reported as greater than 17 µM.
With `NC[C@H](NC(=O)C(=O)NCc1ccc(Cl)c(F)c1)c1ncc(CO)s1` the CC50 at 72 h [1] was greater than 77.6 µM and the IC50 [2] was greater than 15 µM.
For `Cc1nc([C@H](CN)NC(=O)NC(=O)c2ccc(Cl)cc2)sc1CO`, the CC50 at 72 h [1] was greater than 54 µM and the IC50 [2] was greater than 54 µM.
`NCCNC(=O)c1ccc(-c2ccc(Cl)c(F)c2)[nH]1` gave a CC50 (TZM) of 17.8 µM and an IC50 [2] of 3.3 µM.
For `NC[C@H](NC(=O)c1ccc(-c2ccc(Cl)cc2)[nH]1)c1nccs1`, the IC50 [3] was 16.2 µM, the CC50 at 72 h [1] was 36.5 µM and the CC50 at 72 h [4] was 59.1 µM. For the same compound, the IC50 [5] was 18.9 µM and the IC50 [2] was 1 µM.
For `Cc1nc([C@H](CN)NC(=O)c2cc3ccccc3[nH]2)sc1CO`, the CC50 at 72 h [1] was greater than 60 µM and the IC50 [2] was greater than 60 µM.
In the case of `Cc1nc([C@@H](CN)NC(=O)c2cc3ccccc3[nH]2)sc1CO`, the CC50 at 72 h [1] is reported as greater than 60 µM and the IC50 [2] is reported as greater than 60 µM.
In the case of `Cc1nc([C@H](CCN)NC(=O)C(=O)Nc2ccc(Cl)cc2)sc1CO`, the CC50 at 72 h [1] is reported as no less than 38.3 µM and the IC50 [2] is reported as no less than 14.7 µM.
With `NC[C@@H](NC(=O)c1ccc(-c2ccc(Cl)cc2)[nH]1)c1nccs1` the IC50 [3] was 12 µM, the inhibition [6] was “Active” and the CC50 at 72 h [1] was 38.9 µM. It also gave a CC50 at 72 h [4] of 45.5 µM, an IC50 [5] of 31 µM and an IC50 [2] of 2.4 µM. For the same compound, the CC50 at 72 h ([7]; CD4-negative Cf2Th-CCR5 cells) was 24.7 µM.
`Cc1nc([C@H](CN)NC(=O)c2cc3cc(Cl)ccc3[nH]2)sc1CO` showed a CC50 at 72 h [1] greater than 55 µM and an IC50 [2] of 50 µM.
`NC[C@@H](NC(=O)c1ccc(NCC2CCCCC2)cc1)c1ncc(CO)s1` gave a CC50 at 72 h [1] of 56.5 µM and an IC50 [2] greater than 15 µM.
For `Cc1nc([C@@H](CCN)NC(=O)C(=O)Nc2ccc(Cl)cc2)sc1CO`, the CC50 at 72 h [1] was no less than 46.6 µM and the IC50 [2] was 10.6 µM.
`Cc1nc([C@@H](CN)NC(=O)c2cc3cc(Cl)ccc3[nH]2)sc1CO` showed a CC50 at 72 h [1] of 47 µM and an IC50 [2] greater than 40 µM.
`NC[C@@H](NC(=O)C(=O)NCc1ccc(Cl)c(F)c1)c1ncc(CO)s1` gave a CC50 at 72 h [1] greater than 77.6 µM and an IC50 [2] greater than 15 µM.
Compound `Cc1nc([C@@H](CN)NC(=O)C(=O)Nc2ccc(Cl)cc2)sc1CO` has a CC50 at 72 h [1] greater than 54 µM and an IC50 [2] greater than 27 µM.
In the case of `O=C(N[C@H](CC1CCNCC1)c1nc(CO)cs1)c1ccc(-c2ccc(C(F)(F)F)cc2)[nH]1`, the CC50 at 72 h [1] is reported as greater than 40 µM and the IC50 [2] is reported as greater than 12.5 µM.
Compound `O=C(N[C@@H](CC1CCNCC1)c1nc(CO)cs1)c1ccc(-c2ccc(C(F)(F)F)cc2)[nH]1` has a CC50 at 72 h [1] greater than 40 µM and an IC50 [2] greater than 12.5 µM.
In the case of `NC[C@@H](NC(=O)c1ccc(C2CCCCC2)[nH]1)c1ncc(CO)s1`, the CC50 at 72 h [1] is reported as greater than 57 µM and the IC50 [2] is reported as greater than 17 µM.
With `Cc1nc([C@@H](CN)NC(=O)NC(=O)c2ccc(Cl)cc2)sc1CO` the CC50 at 72 h [1] was greater than 54 µM and the IC50 [2] was greater than 54 µM.
Compound `O=C(NC1CCNCC1)c1ccc(-c2ccc(Cl)c(F)c2)[nH]1` has a CC50 at 72 h [1] of 9.7 µM and an IC50 [2] of 4.9 µM.
`CC1(C)CC(NC(=O)C(=O)Nc2ccc(Cl)cc2)CC(C)(C)N1` showed a CC50 at 72 h [1] of 60 µM, an IC50 [5] greater than 300 µM and an IC50 [2] of 6.9 µM. For the same compound, the CC50 [7] was greater than 60 µM.
`NC[C@@H](NC(=O)Cc1ccc(OCC2CCCCC2)cc1)c1ncc(CO)s1` showed a CC50 at 72 h [1] of 27.9 µM and an IC50 [2] greater than 25 µM.
`NC[C@@H](NC(=O)CNCc1ccc(Cl)cc1)c1ncc(CO)s1` showed a CC50 at 72 h [1] greater than 70 µM and an IC50 [2] greater than 23.4 µM.
In the case of `Cc1cc(-c2ccc(C(F)(F)F)cn2)[nH]c1C(=O)NC(CN)c1ncc(CO)s1` (stereo not given), the inhibition [6] is reported as “Active” and the CC50 [7] is reported as greater than 47 µM.
